An excerpt weighted towards active compounds, which were near 0.86% of everything screened.
APJ antagonist: antagonists of human APJ apelin receptor; actives 0.32% (n = 330,000); P35414; CHO-K1 APJ beta-arrestin complementation, luminescence; inhibition, % at 20 µM; AID 2521;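 active = inhibition above about 40% at 20 µM, limit read from the data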;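 note: cells challenged with 10 nM apelin-13 agonist together with compound; plate controls were apelin-13 plus DMSO wells for no effect and DMSO wells lacking apelin-13 for full effect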
Target sequence (P35414 whole entry, looked up): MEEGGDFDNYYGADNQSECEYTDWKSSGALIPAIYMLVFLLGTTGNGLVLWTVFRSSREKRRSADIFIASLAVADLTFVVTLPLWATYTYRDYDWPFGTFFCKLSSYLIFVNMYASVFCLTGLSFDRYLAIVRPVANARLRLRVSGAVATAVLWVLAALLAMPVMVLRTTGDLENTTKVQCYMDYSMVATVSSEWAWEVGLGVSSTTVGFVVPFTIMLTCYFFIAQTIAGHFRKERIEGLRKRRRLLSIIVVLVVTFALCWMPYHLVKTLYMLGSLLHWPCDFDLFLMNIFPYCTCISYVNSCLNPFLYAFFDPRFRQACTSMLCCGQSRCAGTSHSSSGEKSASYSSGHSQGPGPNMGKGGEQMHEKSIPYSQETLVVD
DAGLB inhibitor: diacylglycerol lipase beta (human) inhibition | HEK293T DAGLB membrane lysate, EnzChek fluorogenic substrate | inhibition, % at 5.17 µM | actives 0.059% (n = 340,000) | AID 504411; in the data active = inhibition above about 34%;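 note: 0% = enzyme with vehicle and 100% = wells lacking enzyme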
CXCR6 block: blocks human CXCR6 beta-arrestin recruitment. CHO-K1 PathHunter CXCR6 beta-arrestin, luminescence. inhibition, % at 20 µM. actives 0.36% (n = 360,000); in the data active = inhibition above about 34%, passing the limit was not always enough;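 note: antagonist mode with CXCL16 agonist at 10 nM final; 0% = 10 nM CXCL16 with DMSO and 100% = unstimulated wells without agonist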
APJ agonist: APJ receptor agonism; P35414; CHO-K1 APJ PathHunter beta-arrestin, luminescence; 0% DMSO wells, 100% apelin; activation, % at 20 µM; actives 0.11% (n = 330,000);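 active = activation more than six SD over the plate average, tested at 20 µM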;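 note: 0% = DMSO alone and 100% = apelin-13 at 10 nM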
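Test system – PathHunter CHO-K1 APJ (AGTRL-1) beta-arrestin reporter cells · Input – 1000 cells/well · Compound – single test compound dose, 20 µM final, 1% DMSO · Times – compound stimulation 90 min at 25 °C, detection 60 min · Technique – beta-gal luminescence · Read-out basis – APJ–arrestin association signal · Control set – negative DMSO alone, positive Apelin-13 at 10 nM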
iPSC survival up: hiPSC single-cell survival enhancement; ATPlite luminescence; 100% = ROCK inhibitor wells, 0% = DMSO; survival enhancement, % at 20 µM; actives 0.044% (n = 360,000); AID 602274; in the data active = survival enhancement above about 18%;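 note: cells exposed to compounds for 16 hours before the ATP read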
CCR6 antagonist: CCR6 (human) receptor antagonism | P51684 | CHO-K1 CCR6 PathHunter beta-arrestin, luminescence, CCL20-stimulated | inhibition, % at 20 µM | actives 0.49% (n = 340,000) | AID 493098;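 active = compounds whose inhibition of the agonist-driven luminescence signal at 20 µM reaches about 50%, limit read from the data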;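 note: cells stimulated with CCL20 at 14 nM final; plate controls were DMSO with CCL20 for no effect and DMSO without agonist for full effect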
APJ ag confirm: APJ receptor agonism confirmation. CHO-K1 APJ PathHunter beta-arrestin, luminescence. actives 10% (n = 310). AID 2764. activation, % at 20 µM. shares compounds with APJ agonist;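 active = activation above 40%, taking the highest of four retests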;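 note: plate controls were DMSO wells for no effect and apelin-13 at 10 nM for full effect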
* = called active by the depositor; nt = no result shown.

SMILES | APJ antagonist | DAGLB inhibitor | CXCR6 block | APJ agonist | iPSC survival up | CCR6 antagonist | APJ ag confirm
CCCCc1ccc(N/C(N)=N/c2nc(C)cc(C)n2)cc1 | -28 | nt | 3 | 43* | -1 | -2 | 17
CCN1CCN(CCNC(=O)c2cc(Cl)c(NC(=O)C3=C(C)OCCS3)cc2OC)CC1 | -13 | 1 | 5 | 24* | 0 | -7 | 2
CC(=O)NC(C)(c1ccccc1)c1nc(-c2csc3ccccc23)cs1 (stereo not drawn) | nt | nt | -4 | nt | 3 | nt | nt
CCOC(=O)C1=C(C)NC(c2cccs2)C(=O)N1 (stereo not drawn) | 4 | 0 | -1 | -2 | 0 | -6 | nt
CN(C)S(=O)(=O)c1ccc(-c2csc(N/N=C/c3ccco3)n2)cc1 | -40 | 7 | -2 | 24* | 0 | -14 | 44*
CCC(C)NC(=O)c1cc(Cl)c(NC(=O)C2=C(C)OCCS2)cc1OC (stereo not drawn) | 8 | -9 | 2 | -1 | 2 | 2 | nt
Cc1cccn2c(=O)c3cc(C(=O)NC4CCCC4)c(=N)n(Cc4ccc(F)cc4)c3nc12 | 14 | 3 | 11 | -2 | 0 | 11 | nt
C=CCNC(=O)COC(=O)COc1ccc(Cl)cc1 | -14 | -2 | -1 | 0 | 0 | -6 | nt
CCOc1ccc(C(=O)C(C)OC(=O)c2nc(Cl)ccc2Cl)cc1 (stereo not drawn) | 9 | -7 | -3 | -2 | 0 | 10 | nt
CC(=O)NC(CC(=O)NNC(=O)c1cc2ccccc2cc1O)c1ccccc1 (stereo not drawn) | -102 | 5 | -14 | 30* | 0 | -26 | 14
O=C(Nc1ccccc1)c1ccc2nc(-c3ccco3)c(-c3ccco3)nc2c1 | -7 | 15 | 9 | -2 | 0 | 27 | nt
CCOc1cc2[nH]c(=S)n(CC3CCCN3CC)c(=O)c2cc1OCC (stereo not drawn) | 16 | 1 | 11 | 17* | 8 | -8 | 25
COc1cccc(CN2CCN(Cc3nc(C(C)C)cs3)CC2CCO)c1 (stereo not drawn) | 12 | -2 | -16 | -5 | 1 | 16 | nt
Cc1ccccc1Cn1c(C)c(C(=O)NCc2ccc(Cl)c(Cl)c2)sc1=O | nt | nt | -3 | nt | -1 | nt | nt
Cc1nnc(SCC(=O)NC2CCCCC2)n1N | -1 | 0 | -8 | -1 | -2 | 4 | nt
COc1ccc(S(=O)(=O)NC2CC2)cc1-n1cnnn1 | -26 | nt | -5 | 14* | 1 | 7 | 8
CCCCC1=CC2=CC(=O)C(C)(OC(=O)CC)C(=O)C2=CN1c1ccccc1 (stereo not drawn) | -39 | 4 | -10 | 75* | 4 | 4 | 14
Nc1cc(C(=O)OCC(=O)NNC(=O)c2cccs2)ccc1Cl | -3 | 2 | -11 | 5 | 2 | -7 | nt
CC[n+]1c(/C=C/N(C)c2ccccc2)n(-c2ccccc2)c2ccc(-c3nc4ccccc4s3)cc21 | 9 | 5 | 14 | 26* | -1 | 22 | -2
CC(C)Oc1ccccc1/C=N/Nc1ccccc1[N+](=O)[O-] | 19 | 26 | 12 | -5 | 4 | 36 | nt
COc1cc(CNC(=O)OCC(C)C)cc(OC)c1OC | 4 | -1 | -4 | 18* | 7 | 4 | 6
CCCc1cc(C(=O)Nc2sc3c(c2C(=O)OCC)CCCC3)no1 | 16 | -1 | -3 | 68* | 0 | -2 | 1
O=C(COC(=O)c1cnccn1)c1ccc2ccccc2c1 | 30 | 3 | 10 | -2 | 0 | 31 | nt
COc1ccc(/C(N)=N/OC(=O)c2ccc(OC)c([N+](=O)[O-])c2)cc1OC | -72 | 2 | -4 | 18* | 0 | -10 | 34
O=C(CCn1c(=O)[nH]c2ccccc2c1=O)N1CC=C(c2ccccc2)CC1 | -16 | 1 | 4 | -1 | 0 | 1 | nt
SMILES | APJ antagonist | DAGLB inhibitor | CXCR6 block | APJ agonist | iPSC survival up | CCR6 antagonist | APJ ag confirm
CCCCNc1c(-c2ccc(OC)c(SC(C)CC)c2)nc2ccc(C)cn12 (stereo not drawn) | -28 | -5 | 12 | 26* | -2 | 25 | 9
CCOc1ccc(-c2c[n+]3c(n2-c2ccccc2)CCCCC3)cc1 | 0 | 1 | -1 | -5 | -4 | 17 | nt
COc1cc(C(=O)OCc2cccc(OC)c2OC)ccc1OCC(=O)N1CCOCC1 | 28 | -1 | -1 | -3 | 0 | 7 | nt
Cc1cc(C)c(CC(=O)c2ccccc2)c(C)c1 | nt | -5 | 6 | nt | 4 | 11 | nt
CCOc1cc(/C=N/Nc2ccc(S(=O)(=O)Nc3ccccc3C(=O)O)cc2[N+](=O)[O-])cc(Cl)c1O | nt | 33 | 27 | nt | -1 | nt | nt
CN(C)S(=O)(=O)c1ccc(-c2csc(N/N=C/c3ccc(O)cc3)n2)cc1 | -99 | 5 | 8 | 16* | 0 | 7 | -2
CN1C(=O)/C(=C/c2cc(C(C)(C)C)c(O)c(C(C)(C)C)c2)NC1=S | 11 | -4 | 3 | 6 | 1 | -5 | nt
CN(CC(=O)Nc1cccc(F)c1)C(=O)CN1C(=O)C2CC=CCC2C1=O (stereo not drawn) | 5 | 2 | -12 | -5 | 2 | -4 | nt
CCSc1ccc(/C(N)=N/OC(=O)c2cccs2)cn1 | -168 | -8 | -43 | 43* | 0 | -32 | 11
C=CCn1c(SCCC)nc(O)cc1=O | -2 | -1 | -6 | 34* | -1 | 1 | 4
Cc1ccc(Cl)cc1NC(=O)c1cc2ccccc2cc1O | -70 | -1 | -16 | 22* | 1 | -66 | 33
Cc1cccc(NC(=S)NC(=O)CCc2ccccc2)c1 | -82 | -16 | -19 | 19* | 4 | -35 | 25
CC(=O)Nc1ccc(OCC(=O)Nc2ccc(Cl)c(S(=O)(=O)N3CCOCC3)c2)cc1 | 0 | nt | -17 | 17* | -2 | nt | -1
N#C/C(=C/c1ccc(-c2ccccc2[N+](=O)[O-])o1)C(N)=O | -6 | 0 | -11 | 0 | 1 | 4 | nt
O=S(=O)(c1ccccc1)N(CC1CO1)c1cccc2ccccc12 (stereo not drawn) | -9 | nt | -9 | -4 | 0 | 19 | nt
O=C1S/C(=C\c2ccc(O)c([N+](=O)[O-])c2)C(=O)N1Cc1cccc([N+](=O)[O-])c1 | 14 | nt | 18 | -7 | -1 | 37 | nt
CCOc1cc2[nH]c(=S)n(CCC(=O)N3CCc4ccccc4C3)c(=O)c2cc1OCC | -11 | 2 | -2 | 53* | 5 | -18 | 48*
COc1ccc(C(=O)O/N=C(\N)c2ccccc2Cl)cc1OC | -40 | -2 | -18 | 11* | 0 | -15 | 39
COC(=O)c1ccc(/C=C/C(=O)OCC(=O)Nc2sccc2C(N)=O)cc1 | -9 | -1 | 2 | 31* | 6 | -9 | 47*

High-throughput results from PubChem BioAssay.
